# How the values were obtained:
# [1] = tested on: isolated a and a'c domains of PDI; assay: PDI reductase assay with isolated domains; type: biochemical; settings: domains 1.6 μM; PACMA31 100 μM, 35G8 1 μM
# Outline: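 Isolated His-tagged a and a'c domains were expressed in E. coli and Ni-NTA purified. Each domain was incubated with test compound for 45 min at room temperature in 100 mM sodium phosphate, 2 mM EDTA, 8 μM DTT, pH 7.0. DTT (100 μM) and insulin (130 μM) were then added, and aggregation of reduced insulin B chain was monitored at 650 nm.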
# U87MG xenografts = assay: Mouse flank xenograft model of GBM; type: in vivo, mice; settings: TMZ 5 mg/kg oral gavage, five days/week, two weeks
# Outline: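 Athymic nude Foxn1nu mice (4–6 weeks) bore subcutaneous flank U87MG or D54 xenografts (250,000 cells in RPMI:Matrigel 1:1). From 100 mm3, they received test compound 20 mg/kg i.p. in 5 % DMSO/65 % 1,2-propanediol/30 % saline and/or TMZ 5 mg/kg in Ora-Plus by oral gavage, five days/week for two weeks. Body weight was recorded twice weekly.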
# a'c domain of PDI = a'c domain of PDI (Homo sapiens, UniProt P07237); assay: AMS assay; type: binding; settings: 20 μM domain, 40 μM compound, 1 h
# a'c domain of PDI, sequence (P07237 349-508 limits assumed): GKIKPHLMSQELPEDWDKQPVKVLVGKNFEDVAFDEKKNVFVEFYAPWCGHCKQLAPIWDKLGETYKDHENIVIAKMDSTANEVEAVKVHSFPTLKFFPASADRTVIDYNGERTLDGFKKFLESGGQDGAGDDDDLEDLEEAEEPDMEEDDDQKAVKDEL
# Outline: (§1)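 Isolated a or a'c domain (20 μM) was incubated with or without 40 μM test compound for 1 h in PBS at 25 °C. Free thiols were then blocked with 2 mM AMS. Samples were resolved by SDS-PAGE and stained with Coomassie blue.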
# [2] = tested on: D54, U87MG and A172 cells; assay: Western blot of DNA repair and DDR proteins; type: cell-based, human; settings: 24 hours
# Outline: (§2)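 Protein was measured by BCA. Lysates were resolved on 10 % or 4–12 % gels and transferred to PVDF. Membranes were blocked (StartingBlock or 5 % BSA) and probed with primary antibodies. Detection used DyLight 800 infrared imaging or HRP secondaries with ECL.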
# U87MG cells = type: cell-based, human; settings: Hallmark E2F Targets
# Sox2 = assay: Western blot of stemness marker; type: cell-based; settings: Figure 4H
# Outline: as §2
# a domain of PDI = a domain of PDI (Homo sapiens, UniProt P07237); assay: AMS assay; type: binding; settings: 20 μM domain, 40 μM compound, 1 h
# a domain of PDI, sequence (P07237 18-134 limits assumed): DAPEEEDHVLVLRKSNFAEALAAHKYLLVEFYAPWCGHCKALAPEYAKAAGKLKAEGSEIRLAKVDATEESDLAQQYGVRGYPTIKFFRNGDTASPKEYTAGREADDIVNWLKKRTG
# Outline: as §1
# [3] = tested on: PDI, PDIp, ERp57, ERp46, ERp72, P5, and ERp18; assay: PDI reductase assay, panel of PDI family members; type: biochemical; settings: family members 1 μM, compound 40 μM
molecule,measurement,setting,value
"C[C@]12CC[C@@H]3c4ccc(O)cc4CC[C@H]3[C@@H]1CC[C@@H]2O [Estradiol, estradiol]",inhibition of reductase activity of isolated domains,[1],did not inhibit
"Cn1nnc2c(C(N)=O)ncn2c1=O [TMZ, temozolomide]",decrease in body weight,U87MG xenografts,15%
CCN(C)C(=O)C1(CCOc2ccccc2)CCN(Cc2ccc(O)c(Cl)c2)CC1 [bepristat 1a],inhibition of reductase activity of isolated domains,[1],did not inhibit
PACMA31,AMS binding to a'c domain thiols,a'c domain of PDI,blocked AMS binding
same,inhibition of reductase activity of isolated domains,[1],inhibit reductase activity
same,E2F1 and RAD51 protein expression,[2],dose-dependently lower
same,genes of the E2F targets gene set downregulated,U87MG cells,72%
same,Sox2 protein expression,Sox2,dose-dependently abrogated
same,AMS binding to a domain thiols,a domain of PDI,blocked AMS binding
same,selectivity among PDI family members,[3],inhibits all tested PDI family enzymes
